# According to ChEMBL document CHEMBL3044785, “Isolation and identification of antifungal and antialgal alkaloids from Haplophyllum sieversii” (J Agric Food Chem, 2005):
# Active and inactive are the calls of the source. The rule behind the calls is not given here.
# Legend:
# Phomopsis obscurans [1] = experiment: Antifungal activity against Phomopsis obscurans assessed as growth inhibition at 50 to 150 uM measured up to 120 hr by 96-well microtiter assay; type: functional, organism-based; conditions: Paraphomopsis obscurans
# Outline: (§1)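 Filamentous-fungus broth microdilution in 96 wells, adapted from NCCLS M27A, with benomyl, azoxystrobin and captan as standards. Conidia came from 7–10-day PDA cultures, were filtered and set to 1.0 × 10^6 conidia/mL by A625 standard curve. Compounds were tested at 50.0, 100.0 and 150.0 µM. Growth was read as A620 at 0, 24, 48 and 72 h, plus 120 h for Phomopsis species. Percent inhibition was pooled from two experiments.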
# Planktothrix perornata [2] = experiment: Antialgal activity against Oscillatoria perornata assessed as lowest complete inhibition concentration measured for 4 daysos; type: functional
# Outline: (§2)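 Cyanobacteria (O. perornata, O. agardhii, Pseudanabaena LW397) and the green alga S. capricornutum were each maintained in continuous steady-state culture. Compound in dichloromethane was dried in quartz 96-well plates, then 200 µL culture was added. Final concentrations were 0.1, 1.0, 10.0 and 100.0 µM, in triplicate, and experiments were repeated. Plates were held at 29 °C under continuous light, and A650 was read every 24 h for 4 days. LOEC, LCIC and 96-h IC50 were taken from mean absorbance graphs.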
# [3] = tested on: Selenastrum capricornutum; experiment: Antialgal activity against Selenastrum capricornutum assessed as inhibition measured for 96 hr; type: functional, organism-based; outline: as §2
# [4] = tested on: Selenastrum capricornutum; experiment: Antialgal activity against Selenastrum capricornutum assessed as lowest observed effect concentration measured for 4 days; type: functional; outline: as §2
# [5] = tested on: Colletotrichum gloeosporioides; experiment: Antifungal activity against Colletotrichum gloeosporioides assessed as growth inhibition at 150 µM measured at 72 hr by 96-well microtiter assay
# Phomopsis obscurans [6] = experiment: Antifungal activity against Phomopsis obscurans assessed as growth inhibition at 50 uM measured at 120 hr by 96-well microtiter assay; conditions: Paraphomopsis obscurans
# [7] = tested on: Colletotrichum gloeosporioides; experiment: Antifungal activity against Colletotrichum gloeosporioides assessed as growth inhibition at 150 µM measured at 48 hr by 96-well microtiter assay
# Phomopsis obscurans [8] = experiment: Antifungal activity against Phomopsis obscurans assessed as growth inhibition at 50 uM measured at 120 hr by 96-well microtiter assay; type: functional; conditions: Paraphomopsis obscurans; outline: as §1
# Colletotrichum fragariae = experiment: Antifungal activity against Colletotrichum fragariae assessed as growth inhibition at 50 to 150 uM measured up to 72 hr by 96-well microtiter assay; type: functional, organism-based; outline: as §1
# Planktothrix perornata [9] = experiment: Antialgal activity against Oscillatoria perornata assessed as inhibition measured for 96 hr; type: functional, organism-based; outline: as §2
# Fusarium oxysporum = experiment: Antifungal activity against Fusarium oxysporum assessed as growth inhibition at 50 to 150 uM measured up to 72 hr by 96-well microtiter assay; type: functional, organism-based; outline: as §1
# [10] = tested on: Colletotrichum gloeosporioides; experiment: Antifungal activity against Colletotrichum gloeosporioides assessed as growth inhibition at 50 to 150 uM measured up to 72 hr by 96-well microtiter assay; type: functional, organism-based; outline: as §1
# Planktothrix agardhii [11] = experiment: Antialgal activity against Planktothrix agardhii assessed as lowest observed effect concentration measured for 4 days; type: functional; outline: as §2
# Pseudanabaena sp. [12] = experiment: Antialgal activity against Pseudanabaena sp. LW397 assessed as lowest observed effect concentration measured for 4 days; type: functional; outline: as §2
# Pseudanabaena sp. [13] = experiment: Antialgal activity against Pseudanabaena sp. LW397 assessed as lowest complete inhibition concentration measured for 4 days; type: functional; outline: as §2
# [14] = tested on: Selenastrum capricornutum; experiment: Antialgal activity against Selenastrum capricornutum assessed as lowest complete inhibition concentration measured for 4 days; type: functional; outline: as §2
# Planktothrix agardhii [15] = experiment: Antialgal activity against Planktothrix agardhii assessed as lowest complete inhibition concentration measured for 4 days; type: functional; outline: as §2
# Diaporthe ampelina = experiment: Antifungal activity against Diaporthe ampelina assessed as growth inhibition at 50 to 150 uM measured up to 120 hr by 96-well microtiter assay; type: functional, organism-based; outline: as §1
# Colletotrichum acutatum = experiment: Antifungal activity against Colletotrichum acutatum assessed as growth inhibition at 50 to 150 uM measured up to 72 hr by 96-well microtiter assay; type: functional, organism-based; outline: as §1
# Planktothrix perornata [16] = experiment: Antialgal activity against Oscillatoria perornata assessed as lowest observed effect concentration measured for 4 days; type: functional; outline: as §2
# Pseudanabaena sp. [17] = experiment: Antialgal activity against Pseudanabaena sp. LW397 assessed as inhibition measured for 96 hr; type: functional, organism-based; conditions: LW397, 96 h; outline: as §2
# Botrytis cinerea = experiment: Antifungal activity against Botryotinia fuckeliana assessed as growth inhibition at 50 to 150 uM measured up to 72 hr by 96-well microtiter assay; type: functional, organism-based; outline: as §1
SMILES,growth inhibition (GI) (Phomopsis obscurans [1]),Activity (Planktothrix perornata [2]) [µM],IC50 [3] [µM],Activity [4] [µM],inhibition at 50 µM (Phomopsis obscurans [6]) [%],inhibition at 50 µM (Phomopsis obscurans [8]) [%],growth inhibition (GI) (Colletotrichum fragariae),IC50 (Planktothrix perornata [9]) [µM],growth inhibition (GI) (Fusarium oxysporum),growth inhibition (GI) [10],Activity (Planktothrix agardhii [11]) [µM],Activity (Pseudanabaena sp. [12]) [µM],Activity (Pseudanabaena sp. [13]) [µM],Activity [14] [µM],Activity (Planktothrix agardhii [15]) [µM],growth inhibition (GI) (Diaporthe ampelina),growth inhibition (GI) (Colletotrichum acutatum),Activity (Planktothrix perornata [16]) [µM],also measured
CC1(C)C=Cc2c(O)nc3ccccc3c2O1 [FLINDERSINE],Active,100,17.8,10,> 80,> 80,Active,15.9,Active,Active,>100,>100,>100,100,>100,Active,Active,10,inhibition (INH) [5]: <40%; inhibition (INH) [7]: >65%
COc1ccc2[nH]c(=O)c3c(c2c1)OC(C)(C)C=C3 [HAPLAMINE],Active,10,15.9,10,> 80,> 80,Active,1.8,Active,Active,>100,1,100,100,>100,Active,Active,1,IC50 (Pseudanabaena sp. [17]): 2000 nM; growth inhibition (GI) (Botrytis cinerea): Active
COc1ccc([C@H]2OC[C@H]3[C@@H]2CO[C@@H]3c2ccc(OC)c(OC)c2)cc1OC [(+)-EUDESMIN],Active,>100,–,100,> 80,> 80,Active,–,Active,Active,>100,100,100,>100,>100,Active,Active,10,–
COc1c2ccoc2nc2c(OC)c(OCC3OC3(C)C)ccc12 (centres undefined) [ANHYDROEVOXINE],Active,–,–,–,> 80,> 80,Active,–,Active,Active,–,–,–,–,–,Active,Active,–,–
